Test results reported in ChEMBL document CHEMBL1131166, “Bisphenols that stimulate cells to release alkali metal cations: a structure-activity study” (1998).

Columns and labels:
Type in all cases: functional, Cercopithecidae
COS-7 [1] = experiment: (§1) Fraction of total radioactivity [86Rb] remaining with the compound at a concentration of 10 uM in COS-7 cells
How it was run: (§2)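 COS-7 cells grown in DMEM + 10% FCS to 85–98% confluence, loaded ~4 μCi 86RbCl in BSS (HEPES, pH 7.2) 90 min at 37 °C, washed thrice ice-cold BSS, reincubated 37 °C with medium replaced every 10 min; compound (DMSO stock diluted ≥5000-fold in BSS) present 40 min from 20 min. Cell-retained 86Rb at 60 min as fraction of initial total (cells + media); mean ± SD, three experiments.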

COS-7 [2] = experiment: Fraction of total radioactivity [86Rb] remaining with the compound at a concentration of 0 uM in COS-7 cells; how it was run: as §2
COS-7 [3] = experiment: Fraction of total radioactivity [86Rb] remaining with the compound at a concentration of 0.1 uM in COS-7 cells and value; how it was run: as §2
COS-7 [4] = experiment: Fraction of total radioactivity [86Rb] remaining with the compound at a concentration of 1 uM in COS-7 cells; how it was run: as §2
COS-7 [5] = experiment: Fraction of total radioactivity [86Rb] remaining with the compound at a concentration of 0.01 uM in COS-7 cells; how it was run: as §2
COS-7 [6] = experiment: as §1; remark: listed apart in the source
How it was run: (§3)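 COS-7 cells grown in DMEM with 10% FCS at 37 °C under 5% CO2 until 85–98% confluent. Loaded with about 4 μCi ⁸⁶RbCl in HEPES BSS (pH 7.2) for 90 min at 37 °C, then washed in ice-cold BSS. Reincubated at 37 °C with medium changed every 10 min; compound in BSS (DMSO ≥5000-fold diluted) given for the last 40 min. Read-out is the cell-retained fraction of total ⁸⁶Rb at 60 min by scintillation counting, mean ± SD of three experiments.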

COS-7 [7] = experiment: Fraction of total radioactivity [86Rb] remaining with the compound at a concentration of 0.1 uM in COS-7 cells; how it was run: as §3

In the case of `Oc1ccc(Cc2ccc(O)cc2)cc1`, the “Fraction of accumulated 86Rb remaining.” value (COS-7 [1]) is reported as 0.581.

In the case of `Oc1ccc2ccccc2c1-c1c(O)ccc2ccccc12`, the “Fraction of accumulated 86Rb remaining.” value (COS-7 [1]) is reported as 0.565.

`OCCOc1ccc(C2(c3ccc(OCCO)cc3)c3ccccc3-c3ccccc32)cc1` was tested, and the “Fraction of accumulated 86Rb remaining.” value (COS-7 [1]) was 0.486.

`Nc1ccc(C2(c3ccc(N)cc3)c3ccccc3-c3ccccc32)cc1` was tested, and the “Fraction of accumulated 86Rb remaining.” value (COS-7 [1]) was 0.419.

`Oc1ccc(C2(c3ccc(O)cc3)c3ccccc3-c3ccccc32)cc1` was tested, and the “Fraction of accumulated 86Rb remaining.” value (COS-7 [2]) was 0.556, the “Fraction of accumulated 86Rb remaining.” value (COS-7 [3]) was 0.147 and the “Fraction of accumulated 86Rb remaining.” value (COS-7 [4]) was 0.006. For the same compound, the “Fraction of accumulated 86Rb remaining.” value (COS-7 [5]) was 0.532 and the “Fraction of accumulated 86Rb remaining.” value (COS-7 [1]) was 0.003.

In the case of `Oc1ccc(-c2ccc(O)cc2)cc1`, the “Fraction of accumulated 86Rb remaining.” value (COS-7 [6]) is reported as 0.604.

In the case of `O=C1OC(c2ccc(O)cc2)(c2ccc(O)cc2)c2ccccc21` [PHENOLPHTHALEIN], the “Fraction of accumulated 86Rb remaining.” value (COS-7 [2]) is reported as 0.503, the “Fraction of accumulated 86Rb remaining.” value (COS-7 [7]) is reported as 0.472 and the “Fraction of accumulated 86Rb remaining.” value (COS-7 [4]) is reported as 0.234. The “Fraction of accumulated 86Rb remaining.” value (COS-7 [5]) was 0.461 and the “Fraction of accumulated 86Rb remaining.” value (COS-7 [1]) was 0.091.
